Usually IC50 stands for the concentration at which inhibition is half-maximal.

In series [1] the test system is HUVEC. As to the kind of experiment: Antiinflammatory activity against TNF-alpha-induced ICAM1 protein expression in HUVEC at maximum tolerated dose pretreated for 2 hrs before TNFalpha challenge measured after 16 hrs by whole cell ELISA. In kind it is functional, Homo sapiens. An outline of the steps:
(§1)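 Primary umbilical cord endothelial cells were pre-incubated 2 h with or without compound, then TNF-α (10 ng/mL) for 16 h (ICAM-1, VCAM-1) or 4 h (E-selectin). Whole-cell ELISA: glutaraldehyde fixation, milk block, primary antibody overnight at 4 °C, peroxidase secondary, OPD substrate, A490. IC50 read from %inhibition vs log concentration plots of three independent experiments. Single-level values were taken at the highest concentration giving >95% viability (MTT, 24 h).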
In general terms: In an ELISA, binding on a coated surface is turned into a signal by an enzyme label.

The subject of series [2] is HUVEC. As to the kind of experiment: Antiinflammatory activity against TNF-alpha-induced ICAM1 protein expression in HUVEC pretreated for 2 hrs before TNFalpha challenge measured after 16 hrs by whole cell ELISA. In kind it is functional, cell-based. As to conditions: Homo sapiens. In a few lines: as §1
A short description of series [3]: Cytotoxicity against HUVEC assessed as maximum tolerated dose for >95% cell viability after 24 hrs by MTT assay. In kind it is cell-based. As to conditions: human, HUVEC cells; read-out: MTD. In a few lines: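 Primary human umbilical vein endothelial cells (mild trypsinization), grown in M-199 with 15% heat-inactivated FCS, endothelial cell growth factor and heparin, 5% CO2. Cells attached overnight, then exposed to compounds or DMSO (0.25%) for 24 h; MTT (5 mg/mL in PBS) 4 h, formazan dissolved in DMSO, absorbance 570 nm. Also checked by trypan blue exclusion. Value is highest concentration giving >95% viability; ≥3 experiments in triplicate.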

Series [4] can be described thus: Antiinflammatory activity against TNF-alpha-induced VCAM-1 protein expression in HUVEC by ELISA.

Molecules are shown by their SMILES. Values after ≈ are worked out from the molar mass of the structure shown.

For the molecule `O=C(/C=C/c1ccccc1)Sc1ccccc1` [PHENYL THIOCINNAMATE], the “inhibition (INH)” value in the series on HUVEC [1] was found to be 65%. The IC50 in the series on HUVEC [2] is 55 µg/mL (≈ 229 µM). The MNTC at 24 h in series [3] was 70 µg/mL.
Taken in the same sequence, the figures for `CC(C)OC(=S)/C=C/c1ccccc1` [ISOPROPYL THIONOCINNAMATE] were 80%, 20 µg/mL (≈ 96.9 µM) and 35 µg/mL.
For the molecule `CCCCCCCCSC(=O)/C=C/c1ccccc1` [OCTYL THIOCINNAMATE], the “inhibition (INH)” value with HUVEC [1] is on record as 45%. Besides, the MNTC at 24 h in series [3] amounted to 60 µg/mL.
In the case of `O=C(/C=C/c1ccccc1)SCc1ccccc1` [BENZYL THIOCINNAMATE], in the series with HUVEC [1], the “inhibition (INH)” value was determined as 40%. Also, in series [3], the MNTC at 24 h was found to be 60 µg/mL.
Turning to `CCCOC(=O)CCc1ccc(OC)c(OC)c1`, the “inhibition (INH)” value with HUVEC [1] was 55%. Further, in the series on HUVEC [2], the half-inhibitory concentration (IC50) turned out to be 90 µg/mL (≈ 357 µM). In addition, in series [3], the MNTC at 24 h came out at 100 µg/mL.
With `COc1cc(CCC(=O)OC(C)C)cc(OC)c1OC`, the “inhibition (INH)” value with HUVEC [1] is 40%. For the same molecule, the MNTC at 24 h in series [3] is 65 µg/mL.
With `CCOC(=S)/C=C/c1ccccc1` [ETHYL THIONOCINNAMATE], the “inhibition (INH)” value in the series on HUVEC [1] was determined as 90%. For the same molecule, the IC50 in the series with HUVEC [2] was found to be 22 µg/mL (≈ 114 µM). In series [3], the MNTC at 24 h worked out at 50 µg/mL.
In the case of `COc1cc(/C=C/C(=O)Oc2ccccc2)cc(OC)c1OC`, in the series on HUVEC [1], the “inhibition (INH)” value was found to be 40%. Moreover, in series [3], the MNTC at 24 h was found to be 45 µg/mL.
`CCCOC(=O)/C=C/c1cc(OC)ccc1OC`: the “inhibition (INH)” value with HUVEC [1] is reported as 55%. Further, the half-inhibitory concentration (IC50) with HUVEC [2] was 110 µg/mL (≈ 439 µM). Besides, the MNTC at 24 h in series [3] worked out at 120 µg/mL.
With `COc1ccc(OC)c(/C=C/C(=O)SCc2ccccc2)c1`, the “inhibition (INH)” value in the series with HUVEC [1] came out at 50%. Also, the half-inhibitory concentration (IC50) in the series on HUVEC [2] was found to be 60 µg/mL (≈ 191 µM). Moreover, in series [3], the MNTC at 24 h turned out to be 60 µg/mL.
With `CCCOC(=S)/C=C/c1ccccc1` [PROPYL THIONOCINNAMATE], the “inhibition (INH)” value in the series on HUVEC [1] is reported as 75%. The concentration for half-maximal inhibition (IC50) in the series on HUVEC [2] turned out to be 50 µg/mL (≈ 242 µM). Further, the MNTC at 24 h in series [3] was 80 µg/mL.
The molecule `CC(=O)Oc1ccccc1C(=O)O` [ASPIRIN] displayed a half-maximal inhibitory concentration (IC50) in series [4] of 6 mM.
As for `CCSC(=O)CCc1cc(OC)c(OC)c(OC)c1`, the “inhibition (INH)” value in the series on HUVEC [1] was 50%. Besides, the half-inhibitory concentration (IC50) in the series with HUVEC [2] is 60 µg/mL (≈ 211 µM). In addition, the MNTC at 24 h in series [3] amounted to 60 µg/mL.
Consider `COc1cc(CCC(=O)SCc2ccccc2)cc(OC)c1OC`, for which, in the series on HUVEC [1], the “inhibition (INH)” value is recorded as 45%. The MNTC at 24 h in series [3] amounted to 60 µg/mL.
`CCCOC(=S)/C=C/c1cc(OC)ccc1OC`: in the series with HUVEC [1], the “inhibition (INH)” value was 70%. The half-maximal inhibitory concentration (IC50) with HUVEC [2] amounted to 25 µg/mL (≈ 93.9 µM). Moreover, the MNTC at 24 h in series [3] worked out at 40 µg/mL.
Taken in the same sequence, the figures for `CCCCOC(=S)/C=C/c1ccccc1` [BUTYL THIONOCINNAMATE] were 70%, 55 µg/mL (≈ 250 µM) and 85 µg/mL.
Take `CCCOC(=O)/C=C/c1cc(OC)c(OC)c(OC)c1`: the “inhibition (INH)” value in the series on HUVEC [1] is recorded as 62%. Besides, the 50% inhibitory concentration (IC50) with HUVEC [2] worked out at 100 µg/mL (≈ 357 µM). Besides, the MNTC at 24 h in series [3] worked out at 120 µg/mL.
Taken in the same sequence, the figures for `CCCSC(=O)/C=C/c1cc(OC)c(OC)c(OC)c1` were 50%, 70 µg/mL (≈ 236 µM) and 70 µg/mL.
Taken in the same sequence, the figures for `CCOC(=O)/C=C/c1cc(OC)c(OC)c(OC)c1` were 90%, 25 µg/mL (≈ 93.9 µM) and 50 µg/mL.
In the case of `CCCSC(=O)/C=C/c1cc(OC)ccc1OC`, the “inhibition (INH)” value in the series on HUVEC [1] is on record as 55%. Besides, in the series with HUVEC [2], the IC50 is 45 µg/mL (≈ 169 µM). For the same molecule, the MNTC at 24 h in series [3] came to 50 µg/mL.
For the molecule `CCCCCCCCSC(=O)/C=C/c1cc(OC)c(OC)c(OC)c1`, in the series with HUVEC [1], the “inhibition (INH)” value is given as 46%. For the same molecule, in series [3], the MNTC at 24 h turned out to be 70 µg/mL.
Taken in the same sequence, the figures for `CCCCCCCCSC(=O)CCc1cc(OC)c(OC)c(OC)c1` were 40% and 80 µg/mL.
With `CCSC(=O)/C=C/c1cc(OC)c(OC)c(OC)c1`, the “inhibition (INH)” value in the series with HUVEC [1] is given as 65%. Also, in the series on HUVEC [2], the half-inhibitory concentration (IC50) was determined as 25 µg/mL (≈ 88.5 µM). The MNTC at 24 h in series [3] came out at 30 µg/mL.
For `CCSC(=O)/C=C/c1ccccc1` [ETHYL THIOCINNAMATE] the same measures were 55%, 47 µg/mL (≈ 244 µM) and 50 µg/mL.
On to `CCOC(=O)CCc1cc(OC)c(OC)c(OC)c1`, for which the “inhibition (INH)” value with HUVEC [1] was determined as 50%. Besides, the concentration for half-maximal inhibition (IC50) with HUVEC [2] is 110 µg/mL (≈ 410 µM). Further, the MNTC at 24 h in series [3] stood at 110 µg/mL.
In the case of `COc1cc(/C=C/C(=O)OC(C)C)cc(OC)c1OC`, the “inhibition (INH)” value in the series with HUVEC [1] is 80%. The IC50 in the series with HUVEC [2] is 45 µg/mL (≈ 161 µM). Also, the MNTC at 24 h in series [3] is 65 µg/mL.
Turning to `COc1cccc(/C=C/C(=O)OC(C)C)c1O`, in the series with HUVEC [1], the “inhibition (INH)” value amounted to 30%. Besides, the MNTC at 24 h in series [3] came out at 120 µg/mL.
For `CCCCCCCCSC(=O)/C=C/c1cc(OC)ccc1OC` the same measures were 30% and 50 µg/mL.
In the case of `CCOC(=O)/C=C/c1ccccc1` [ETHYL CINNAMATE], in the series on HUVEC [1], the “inhibition (INH)” value came out at 85%. In addition, the IC50 in the series on HUVEC [2] was found to be 95 µg/mL (≈ 539 µM). Further, the MNTC at 24 h in series [3] worked out at 130 µg/mL.
For `COc1cc(/C=C/C(=O)Sc2ccccc2)cc(OC)c1OC` the same measures were 85%, 30 µg/mL (≈ 90.8 µM) and 50 µg/mL.
Taken in the same sequence, the figures for `CCOC(=S)/C=C/c1cc(OC)ccc1OC` were 80%, 15 µg/mL (≈ 59.4 µM) and 25 µg/mL.
Regarding `CCSC(=O)/C=C/c1cc(OC)ccc1OC`, the “inhibition (INH)” value in the series on HUVEC [1] was found to be 70%. Besides, the IC50 in the series with HUVEC [2] is 35 µg/mL (≈ 139 µM). For the same molecule, in series [3], the MNTC at 24 h came out at 50 µg/mL.
Take `COc1ccc(CCC(=O)OC(C)C)cc1OC`: in the series with HUVEC [1], the “inhibition (INH)” value is recorded as 30%. Moreover, in series [3], the MNTC at 24 h stood at 110 µg/mL.
Regarding `COc1ccc(OC)c(/C=C/C(=O)Oc2ccccc2)c1`, in the series on HUVEC [1], the “inhibition (INH)” value stood at 30%. In series [3], the MNTC at 24 h amounted to 60 µg/mL.
Consider `CCCOC(=S)/C=C/c1cc(OC)c(OC)c(OC)c1`, for which, in the series on HUVEC [1], the “inhibition (INH)” value came out at 80%. Further, the IC50 in the series on HUVEC [2] is 17 µg/mL (≈ 57.4 µM). Besides, the MNTC at 24 h in series [3] came to 30 µg/mL.
As for `CCCCOC(=O)/C=C/c1ccccc1` [BUTYL CINNAMATE], the “inhibition (INH)” value in the series with HUVEC [1] is listed as 55%. Moreover, in the series with HUVEC [2], the half-maximal inhibitory concentration (IC50) came out at 125 µg/mL (≈ 612 µM). For the same molecule, the MNTC at 24 h in series [3] turned out to be 140 µg/mL.
Regarding `COc1ccc(OC)c(/C=C/C(=O)OC(C)C)c1`, the “inhibition (INH)” value with HUVEC [1] was 35%. Besides, the MNTC at 24 h in series [3] is 120 µg/mL.
`CCCOC(=O)CCc1cc(OC)c(OC)c(OC)c1`: the “inhibition (INH)” value with HUVEC [1] came out at 62%. The IC50 in the series on HUVEC [2] is 110 µg/mL (≈ 390 µM). In series [3], the MNTC at 24 h was 120 µg/mL.
`O=C(/C=C/c1ccccc1)OCc1ccccc1` [BENZYL CINNAMATE]: in the series with HUVEC [1], the “inhibition (INH)” value is reported as 50%. Besides, the IC50 in the series with HUVEC [2] stood at 70 µg/mL (≈ 294 µM). The MNTC at 24 h in series [3] is 70 µg/mL.
On to `CCCOC(=O)/C=C/c1ccccc1` [PROPYL CINNAMATE], for which, in the series on HUVEC [1], the “inhibition (INH)” value is on record as 70%. Moreover, in the series with HUVEC [2], the IC50 is 100 µg/mL (≈ 526 µM). The MNTC at 24 h in series [3] worked out at 140 µg/mL.
With `CCCCCCCCOC(=O)/C=C/c1ccccc1` [OCTYL CINNAMATE], the “inhibition (INH)” value in the series with HUVEC [1] is on record as 35%. In addition, in series [3], the MNTC at 24 h is 70 µg/mL.
For `COc1cc(/C=C/C(=O)SCc2ccccc2)cc(OC)c1OC`, in the series on HUVEC [1], the “inhibition (INH)” value was 75%. Moreover, in the series on HUVEC [2], the half-maximal inhibitory concentration (IC50) came to 20 µg/mL (≈ 58.1 µM). Moreover, the MNTC at 24 h in series [3] was 40 µg/mL.
`Nc1ccc(O)c(C(=O)O)c1` [MESALAMINE] registered an IC50 in series [4] of 16 mM.

Values taken from ChEMBL document CHEMBL1909575, “Novel natural product-based cinnamates and their thio and thiono analogs as potent inhibitors of cell adhesion molecules on human endothelial cells” (Eur J Med Chem, 2011).
